According to ChEMBL document CHEMBL5058577, “EUbOPEN Chemogenomics Library 2 (Multiplex)” (2022):

Tested on: U2OS
Test: Multiplex assay against U2OS
Assay type: toxicity, cell-based
Details: human
Procedure, shortened: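 Cells were classed with CellPathfinder machine-learning gating, first as Hoechst high-intensity objects or normal cells, then (normal cells) as healthy, pyknosed or fragmented nuclei, and finally (pyknosed cells) as mitotic or apoptotic. Staining of live cells at seeding used Hoechst33342, BioTracker Green Microtubule Cytoskeleton Dye, MitoTracker Red and Annexin V Alexa Fluor 680, with imaging on a CQ1 microscope at 37°C and 5% CO2 after compound addition. Tubulin, mitochondrial-mass and membrane-permeability phenotypes are per cents of healthy-nucleus cells.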

[1] = 12 h, 1 µM, compound concentration 1 uM, replicate 1
[2] = 12 h, 1 µM, compound concentration 1 uM, replicate 2
[3] = 12 h, 10 µM, compound concentration 10 uM, replicate 1
[4] = 12 h, 10 µM, compound concentration 10 uM, replicate 2
[5] = 24 h, 1 µM, compound concentration 1 uM, replicate 1
[6] = 24 h, 1 µM, compound concentration 1 uM, replicate 2
[7] = 24 h, 10 µM, compound concentration 10 uM, replicate 1
[8] = 24 h, 10 µM, compound concentration 10 uM, replicate 2
[9] = 48 h, 1 µM, compound concentration 1 uM, replicate 1
[10] = 48 h, 1 µM, compound concentration 1 uM, replicate 2
[11] = 48 h, 10 µM, compound concentration 10 uM, replicate 1
[12] = 48 h, 10 µM, compound concentration 10 uM, replicate 2

SMILES: CC(/C=C1\SC(=S)N(CCCC(=O)Nc2ccc(C(=O)O)c(O)c2)C1=O)=C\c1ccccc1
- Population Apoptotic (%) [1]: 94%
- Population Fragmented Nuclei (%) [1]: 26%
- Population Healthy Nuclei (%) [1]: 64%
- Population Hoechst High Intensity Objects (%) [1]: 3%
- Population Membrane Permeable-Phenotype (%) [1]: 4%
- Population Mitochondria Different-Phenotype (%) [1]: 1%
- Population Mitotic Cells (%) [1]: 5%
- Population Normal (%) [1]: 96%
- Population Pyknosed Nuclei (%) [1]: 8%
- Population Tubulin-Different-Phenotype (%) [1]: 3%
- Total Cell Count [1]: 205
- Population Apoptotic (%) [2]: 100%
- Population Fragmented Nuclei (%) [2]: 12%
- Population Healthy Nuclei (%) [2]: 80%
- Population Hoechst High Intensity Objects (%) [2]: 4%
- Population Membrane Permeable-Phenotype (%) [2]: 3%
- Population Mitochondria Different-Phenotype (%) [2]: 2%
- Population Mitotic Cells (%) [2]: 0%
- Population Normal (%) [2]: 95%
- Population Pyknosed Nuclei (%) [2]: 7%
- Population Tubulin-Different-Phenotype (%) [2]: 0%
- Total Cell Count [2]: 133
- Population Apoptotic (%) [3]: 91%
- Population Fragmented Nuclei (%) [3]: 28%
- Population Healthy Nuclei (%) [3]: 61%
- Population Hoechst High Intensity Objects (%) [3]: 3%
- Population Membrane Permeable-Phenotype (%) [3]: 12%
- Population Mitochondria Different-Phenotype (%) [3]: 2%
- Population Mitotic Cells (%) [3]: 8%
- Population Normal (%) [3]: 96%
- Population Pyknosed Nuclei (%) [3]: 9%
- Population Tubulin-Different-Phenotype (%) [3]: 4%
- Total Cell Count [3]: 241
- Population Apoptotic (%) [4]: 72%
- Population Fragmented Nuclei (%) [4]: 16%
- Population Healthy Nuclei (%) [4]: 72%
- Population Hoechst High Intensity Objects (%) [4]: 0%
- Population Membrane Permeable-Phenotype (%) [4]: 4%
- Population Mitochondria Different-Phenotype (%) [4]: 1%
- Population Mitotic Cells (%) [4]: 27%
- Population Normal (%) [4]: 100%
- Population Pyknosed Nuclei (%) [4]: 10%
- Population Tubulin-Different-Phenotype (%) [4]: 5%
- Total Cell Count [4]: 101
- Population Apoptotic (%) [5]: 83%
- Population Fragmented Nuclei (%) [5]: 25%
- Population Healthy Nuclei (%) [5]: 64%
- Population Hoechst High Intensity Objects (%) [5]: 3%
- Population Membrane Permeable-Phenotype (%) [5]: 4%
- Population Mitochondria Different-Phenotype (%) [5]: 1%
- Population Mitotic Cells (%) [5]: 16%
- Population Normal (%) [5]: 96%
- Population Pyknosed Nuclei (%) [5]: 10%
- Population Tubulin-Different-Phenotype (%) [5]: 1%
- Total Cell Count [5]: 247
- Population Apoptotic (%) [6]: 94%
- Population Fragmented Nuclei (%) [6]: 9%
- Population Healthy Nuclei (%) [6]: 79%
- Population Hoechst High Intensity Objects (%) [6]: 1%
- Population Membrane Permeable-Phenotype (%) [6]: 10%
- Population Mitotic Cells (%) [6]: 5%
- Population Normal (%) [6]: 98%
- Total Cell Count [6]: 177
- Population Apoptotic (%) [7]: 88%
- Population Fragmented Nuclei (%) [7]: 26%
- Population Healthy Nuclei (%) [7]: 64%
- Population Hoechst High Intensity Objects (%) [7]: 2%
- Population Membrane Permeable-Phenotype (%) [7]: 7%
- Population Mitochondria Different-Phenotype (%) [7]: 3%
- Population Mitotic Cells (%) [7]: 11%
- Population Normal (%) [7]: 97%
- Population Pyknosed Nuclei (%) [7]: 8%
- Population Tubulin-Different-Phenotype (%) [7]: 3%
- Total Cell Count [7]: 298
- Population Apoptotic (%) [8]: 53%
- Population Fragmented Nuclei (%) [8]: 16%
- Population Healthy Nuclei (%) [8]: 72%
- Population Hoechst High Intensity Objects (%) [8]: 0%
- Population Mitochondria Different-Phenotype (%) [8]: 6%
- Population Mitotic Cells (%) [8]: 46%
- Population Normal (%) [8]: 100%
- Population Pyknosed Nuclei (%) [8]: 11%
- Population Tubulin-Different-Phenotype (%) [8]: 6%
- Total Cell Count [8]: 111
- Population Apoptotic (%) [9]: 93%
- Population Fragmented Nuclei (%) [9]: 16%
- Population Healthy Nuclei (%) [9]: 74%
- Population Hoechst High Intensity Objects (%) [9]: 2%
- Population Membrane Permeable-Phenotype (%) [9]: 5%
- Population Mitochondria Different-Phenotype (%) [9]: 1%
- Population Mitotic Cells (%) [9]: 6%
- Population Normal (%) [9]: 97%
- Population Pyknosed Nuclei (%) [9]: 8%
- Population Tubulin-Different-Phenotype (%) [9]: 1%
- Total Cell Count [9]: 368
- Population Apoptotic (%) [10]: 78%
- Population Fragmented Nuclei (%) [10]: 11%
- Population Healthy Nuclei (%) [10]: 79%
- Population Hoechst High Intensity Objects (%) [10]: 3%
- Population Membrane Permeable-Phenotype (%) [10]: 4%
- Population Mitochondria Different-Phenotype (%) [10]: 3%
- Population Mitotic Cells (%) [10]: 21%
- Population Normal (%) [10]: 96%
- Population Pyknosed Nuclei (%) [10]: 9%
- Population Tubulin-Different-Phenotype (%) [10]: 2%
- Total Cell Count [10]: 253
- Population Apoptotic (%) [11]: 97%
- Population Fragmented Nuclei (%) [11]: 19%
- Population Healthy Nuclei (%) [11]: 68%
- Population Hoechst High Intensity Objects (%) [11]: 2%
- Population Membrane Permeable-Phenotype (%) [11]: 6%
- Population Mitochondria Different-Phenotype (%) [11]: 2%
- Population Mitotic Cells (%) [11]: 2%
- Population Normal (%) [11]: 97%
- Population Pyknosed Nuclei (%) [11]: 12%
- Population Tubulin-Different-Phenotype (%) [11]: 4%
- Total Cell Count [11]: 396
- Population Apoptotic (%) [12]: 82%
- Population Fragmented Nuclei (%) [12]: 16%
- Population Healthy Nuclei (%) [12]: 73%
- Population Hoechst High Intensity Objects (%) [12]: 1%
- Population Membrane Permeable-Phenotype (%) [12]: 4%
- Population Mitochondria Different-Phenotype (%) [12]: 1%
- Population Mitotic Cells (%) [12]: 17%
- Population Normal (%) [12]: 98%
- Population Pyknosed Nuclei (%) [12]: 10%
- Population Tubulin-Different-Phenotype (%) [12]: 0%
- Total Cell Count [12]: 170
